For data set [1], the system named is Rattus norvegicus. Put plainly: Evaluated for the distribution of radioactivity in tissues of female Fischer rats kidneys after 60 minutes intravenous administration; dose/g, range 0.17-0.25. Type of data set: ADME, organism-based, Kidney. Conditions: in vivo, 1 h.
Data set [2] relates to Rattus norvegicus. As to the kind of experiment: Evaluated for the distribution of radioactivity in tissues of female Fischer rats thyroid after 5 minutes intravenous administration; dose/g, range 5-8. In kind it is ADME, organism-based, Thyroid gland. Conditions: in vivo. The essentials:
(§1)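 Female Fischer 344 rats (10-12 weeks, 170-200 g), fed ad libitum, got a single iv tail-vein injection under ether anaesthesia of the 125I-labelled cation (2.85-8.38 μCi). The tracer was dissolved in Me2SO, diluted with saline to 1% Me2SO and filtered. At the set times rats were killed by cervical fracture and blood taken by cardiac puncture. Organs were rinsed, blotted, weighed and gamma-counted against injectate standards. Results are %dose/g, mean and range, n=5. Thyroid weight was taken as 7.5 mg/100 g body weight.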

Data set [3] deals with Rattus norvegicus. Put plainly: Evaluated for the distribution of radioactivity in tissues of female Fischer rats liver after 60 minutes intravenous administration; dose/g, range 1.08-2.31. In kind it is ADME, organism-based. The following applies: in vivo, 1 h. The essentials: as §1
Data set [4] deals with Rattus norvegicus. As to the kind of experiment: Evaluated for the distribution of radioactivity in tissues of female Fischer rats heart after 30 minutes intravenous administration; dose/g, range 0.95-1.44. Conditions: in vivo, 0.5 h. In kind it is ADME, organism-based.
Data set [5] has as its system Rattus norvegicus. Put plainly: Evaluated for the distribution of radioactivity in tissues of female Fischer rats liver after 5 minutes intravenous administration; dose/g, range 4.12-6.30. In kind it is ADME, organism-based. The following applies: in vivo. The essentials:
as §1

For data set [6], the system named is Rattus norvegicus. Put plainly: Evaluated for the distribution of radioactivity in tissues of female Fischer rats kidneys after 5 minutes intravenous administration; dose/g, range 4.78-9.72. In kind it is ADME, organism-based, Kidney. The following applies: in vivo.
Data set [7] has as its system Rattus norvegicus. Put plainly: Evaluated for the distribution of radioactivity in tissues of female Fischer rats heart after 60 minutes intravenous administration; dose/g, range 1.05-1.57. In kind it is ADME, organism-based. Conditions: in vivo, 1 h.
Data set [8] relates to Rattus norvegicus. Put plainly: Evaluated for the distribution of radioactivity in tissues of female Fischer rats lungs after 30 minutes intravenous administration.; dose/g, range 0.34-0.47. In kind it is ADME, organism-based, Lung. The following applies: in vivo, 0.5 h. The essentials: as §1
Data set [9] relates to Rattus norvegicus. Put plainly: Evaluated for the distribution of radioactivity in tissues of female Fischer rats blood after 30 minutes intravenous administration; dose/g, range 0.07-0.09. Type of data set: ADME, organism-based. Conditions: in vivo, 0.5 h.
Data set [10] deals with Rattus norvegicus. As to the kind of experiment: Evaluated for the distribution of radioactivity in tissues of female Fischer rats lungs after 60 minutes intravenous administration; dose/g, range 0.28-0.33. In kind it is ADME, organism-based, Lung. The following applies: in vivo, 1 h. The essentials: as §1
Data set [11] deals with Rattus norvegicus. As to the kind of experiment: Evaluated for the distribution of radioactivity in tissues of female Fischer rats blood after 60 minutes intravenous administration; dose/g, range 0.08-0.09. The following applies: in vivo, 1 h. Type of data set: ADME, organism-based.
Data set [12] deals with Rattus norvegicus. As to the kind of experiment: Evaluated for the distribution of radioactivity in tissues of female Fischer rats kidneys after 30 minutes intravenous administration; dose/g, range 0.24-0.31. In kind it is ADME, organism-based, Kidney. Conditions: in vivo, 0.5 h.
Data set [13] concerns Rattus norvegicus. As to the kind of experiment: Evaluated for the distribution of radioactivity in tissues of female Fischer rats liver after 30 minutes intravenous administration; dose/g, range 2.30-3.12. Type of data set: ADME, organism-based. The following applies: in vivo, 0.5 h.
In data set [14] the test system is Rattus norvegicus. Put plainly: Evaluated for the distribution of radioactivity in tissues of female Fischer rats heart after 5 minutes intravenous administration; dose/g, range 0.90-1.46. The following applies: in vivo. Type of data set: ADME, organism-based.
For data set [15], the system named is Rattus norvegicus. Put plainly: Evaluated for the distribution of radioactivity in tissues of female Fischer rats thyroid after 60 minutes intravenous administration; dose/g, range 5-12. Type of data set: ADME, organism-based, Thyroid gland. Conditions: in vivo, 1 h. The essentials:
as §1

For data set [16], the system named is Rattus norvegicus. As to the kind of experiment: Evaluated for the distribution of radioactivity in tissues of female Fischer rats thyroid after 30 minutes intravenous administration; dose/g, range 4-7. Type of data set: ADME, organism-based, Thyroid gland. Conditions: in vivo, 0.5 h. The procedure, abridged: as §1
Data set [17] relates to Rattus norvegicus. Put plainly: Evaluated for the distribution of radioactivity in tissues of female Fischer rats lungs after 5 minutes intravenous administration; dose/g, range 0.51-0.66. In kind it is ADME, organism-based, Lung. The following applies: in vivo. The procedure, abridged: as §1
In data set [18] the test system is Rattus norvegicus. As to the kind of experiment: Evaluated for the distribution of radioactivity in tissues of female Fischer rats blood after 5 minutes intravenous administration; dose/g, range 0.10-0.14. Type of data set: ADME, organism-based. Conditions: in vivo.
The test system of data set [19] is Rattus norvegicus. As to the kind of experiment: Evaluated for the distribution of radioactivity in tissues of female Fischer rats kidneys after 60 minutes intravenous administration; dose/g, range 4.59-8.81. In kind it is ADME, organism-based, Kidney. The following applies: in vivo, 1 h.
Data set [20] has as its system Rattus norvegicus. Put plainly: Evaluated for the distribution of radioactivity in tissues of female Fischer rats kidneys after 5 minutes intravenous administration; dose/g, range 10.7-16.9. Conditions: in vivo. Type of data set: ADME, organism-based, Kidney.
Data set [21] deals with Rattus norvegicus. As to the kind of experiment: Evaluated for the distribution of radioactivity in tissues of female Fischer rats kidneys after 30 minutes intravenous administration; dose/g, range 10.5-14.4. Type of data set: ADME, organism-based, Kidney. The following applies: in vivo, 0.5 h.
Data set [22] concerns Rattus norvegicus. Put plainly: Evaluated for the distribution of radioactivity in tissues of female Fischer rats thyroid after 5 minutes intravenous administration; dose/g, range 22-25. Type of data set: ADME, organism-based, Thyroid gland. Conditions: in vivo.
Data set [23] deals with Rattus norvegicus. As to the kind of experiment: Evaluated for the distribution of radioactivity in tissues of female Fischer rats blood after 60 minutes intravenous administration; dose/g, range 0.15-0.23. Type of data set: ADME, organism-based. Conditions: in vivo, 1 h.
Data set [24] concerns Rattus norvegicus. Put plainly: Evaluated for the distribution of radioactivity in tissues of female Fischer rats thyroid after 30 minutes intravenous administration; dose/g, range 32-42. Type of data set: ADME, organism-based, Thyroid gland. The following applies: in vivo, 0.5 h.
Data set [25] concerns Rattus norvegicus. As to the kind of experiment: Evaluated for the distribution of radioactivity in tissues of female Fischer rats blood after 30 minutes intravenous administration; dose/g, range 0.22-0.32. In kind it is ADME, organism-based. Conditions: in vivo, 0.5 h.
Data set [26] has as its system Rattus norvegicus. As to the kind of experiment: Evaluated for the distribution of radioactivity in tissues of female Fischer rats liver after 30 minutes intravenous administration; dose/g, range 0.57-0.72. Conditions: in vivo, 0.5 h. In kind it is ADME, organism-based.
The test system of data set [27] is Rattus norvegicus. Put plainly: Evaluated for the distribution of radioactivity in tissues of female Fischer rats liver after 5 minutes intravenous administration; dose/g, range 1.26-2.45. Type of data set: ADME, organism-based. The following applies: in vivo.
For data set [28], the system named is Rattus norvegicus. As to the kind of experiment: Evaluated for the distribution of radioactivity in tissues of female Fischer rats lungs after 60 minutes intravenous administration; dose/g, range 0.83-2.11. Type of data set: ADME, organism-based, Lung. Conditions: in vivo, 1 h.
Data set [29] has as its system Rattus norvegicus. Put plainly: Evaluated for the distribution of radioactivity in tissues of female Fischer rats heart after 30 minutes intravenous administration; dose/g, range 2.67-4.31. Type of data set: ADME, organism-based. The following applies: in vivo, 0.5 h.
Data set [30] concerns Rattus norvegicus. As to the kind of experiment: Evaluated for the distribution of radioactivity in tissues of female Fischer rats liver after 60 minutes intravenous administration; dose/g, range 0.24-0.30. Type of data set: ADME, organism-based. Conditions: in vivo, 1 h.
For data set [31], the system named is Rattus norvegicus. As to the kind of experiment: Evaluated for the distribution of radioactivity in tissues of female Fischer rats heart after 60 minutes intravenous administration; dose/g, range 3-3.70. Conditions: in vivo, 1 h. In kind it is ADME, organism-based.
Data set [32] relates to Rattus norvegicus. Put plainly: Evaluated for the distribution of radioactivity in tissues of female Fischer rats lungs after 5 minutes intravenous administration; dose/g, range 0.95-1.49. Type of data set: ADME, organism-based, Lung. The following applies: in vivo.
For data set [33], the system named is Rattus norvegicus. As to the kind of experiment: Evaluated for the distribution of radioactivity in tissues of female Fischer rats blood after 5 minutes intravenous administration; dose/g, range 0.25-0.34. The following applies: in vivo. In kind it is ADME, organism-based.
For data set [34], the system named is Rattus norvegicus. As to the kind of experiment: Evaluated for the distribution of radioactivity in tissues of female Fischer rats heart after 5 minutes intravenous administration; dose/g, range 2.78-3.62. Type of data set: ADME, organism-based. Conditions: in vivo.
Data set [35] relates to Rattus norvegicus. As to the kind of experiment: Evaluated for the distribution of radioactivity in tissues of female Fischer rats thyroid after 60 minutes intravenous administration; dose/g, range 30-53. Type of data set: ADME, organism-based, Thyroid gland. The following applies: in vivo, 1 h.
The subject of data set [36] is Rattus norvegicus. As to the kind of experiment: Evaluated for the distribution of radioactivity in tissues of female Fischer rats lungs after 30 minutes intravenous administration; dose/g, range 0.99-1.23. The following applies: in vivo, 0.5 h. In kind it is ADME, organism-based, Lung.

SMILES strings stand for the structures.

For the molecule `CC[N+](CC)(CC)CCC/C=C/I.[I-]`, the Distribution with Rattus norvegicus [1] is 0.21%; in the data set with Rattus norvegicus [2] it was 6%; in the data set with Rattus norvegicus [3], 1.55%; in the data set with Rattus norvegicus [4] it was 1.11%; in the data set with Rattus norvegicus [5], 5.16%; in the data set on Rattus norvegicus [6] it was 7.46%. Further, the Distribution with Rattus norvegicus [7] came out at 1.21%; in the data set on Rattus norvegicus [8], 0.39%; in the data set with Rattus norvegicus [9], 0.08%; with Rattus norvegicus [10] it was 0.29%; in the data set with Rattus norvegicus [11], 0.09%; with Rattus norvegicus [12] it was 0.27%. Further, the Distribution stood at 2.76% in the data set with Rattus norvegicus [13]; 1.12% with Rattus norvegicus [14]; 9% in the data set with Rattus norvegicus [15]; 5% in the data set with Rattus norvegicus [16]; 0.57% with Rattus norvegicus [17]; 0.12% with Rattus norvegicus [18].
For the molecule `I/C=C/CCC[As+](c1ccccc1)(c1ccccc1)c1ccccc1.[I-]`, the Distribution in the data set on Rattus norvegicus [19] was found to be 6.92%; with Rattus norvegicus [20] it was 13.14%; in the data set on Rattus norvegicus [21] it was 12.01%; in the data set with Rattus norvegicus [22], 23%; with Rattus norvegicus [23], 0.19%; in the data set on Rattus norvegicus [24], 37%. The Distribution in the data set with Rattus norvegicus [25] amounted to 0.26%; with Rattus norvegicus [26] it was 0.64%; in the data set with Rattus norvegicus [27] it was 1.78%; in the data set on Rattus norvegicus [28], 1.31%; with Rattus norvegicus [29] it was 3.17%; in the data set with Rattus norvegicus [30] it was 0.27%. Moreover, the Distribution in the data set with Rattus norvegicus [31] came out at 3.37%; with Rattus norvegicus [32] it was 1.24%; in the data set on Rattus norvegicus [33] it was 0.31%; with Rattus norvegicus [34], 3.22%; in the data set with Rattus norvegicus [35], 43%; with Rattus norvegicus [36] it was 1.09%.

Values taken from ChEMBL document CHEMBL1122900, “Effects of alkyl and aryl substitution on the myocardial specificity of radioiodinated phosphonium, arsonium, and ammonium cations” (J Med Chem, 1985).
